Experimental findings from ChEMBL document CHEMBL1799968, “Dimethyl-diphenyl-propanamide derivatives as nonsteroidal dissociated glucocorticoid receptor agonists” (J Med Chem, 2010) are described below.

Test [1] has as its target T1, Glucocorticoid receptor (Homo sapiens) (UniProt P04150).
T1 sequence (whole entry): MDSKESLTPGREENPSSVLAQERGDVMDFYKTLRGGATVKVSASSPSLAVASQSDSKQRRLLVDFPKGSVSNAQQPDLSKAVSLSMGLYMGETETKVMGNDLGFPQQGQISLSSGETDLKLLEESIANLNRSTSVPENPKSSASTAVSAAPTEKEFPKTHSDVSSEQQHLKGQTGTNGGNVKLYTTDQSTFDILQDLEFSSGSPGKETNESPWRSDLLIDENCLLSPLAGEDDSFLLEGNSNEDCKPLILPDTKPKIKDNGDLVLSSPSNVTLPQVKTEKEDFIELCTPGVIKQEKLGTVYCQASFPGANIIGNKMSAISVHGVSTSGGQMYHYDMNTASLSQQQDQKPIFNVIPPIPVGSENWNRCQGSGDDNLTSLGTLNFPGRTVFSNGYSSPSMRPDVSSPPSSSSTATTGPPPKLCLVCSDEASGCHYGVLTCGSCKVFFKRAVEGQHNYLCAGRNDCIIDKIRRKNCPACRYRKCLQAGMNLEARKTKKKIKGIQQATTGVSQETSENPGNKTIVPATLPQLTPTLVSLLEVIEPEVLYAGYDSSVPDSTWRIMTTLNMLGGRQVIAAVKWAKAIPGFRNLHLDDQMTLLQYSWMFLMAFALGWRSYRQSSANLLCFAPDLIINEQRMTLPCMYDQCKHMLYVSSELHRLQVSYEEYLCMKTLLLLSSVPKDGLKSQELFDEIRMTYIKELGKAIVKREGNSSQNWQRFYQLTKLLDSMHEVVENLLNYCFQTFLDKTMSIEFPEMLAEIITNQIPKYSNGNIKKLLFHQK
Put plainly: Transrepression activity of glucocorticoid receptor in human A549 cells expressing AP-1 assessed as inhibition of PMA-induced AP-1 activity by luciferase reporter gene assay relative to Dexamethasone. The format is cell-based. The method, boiled down: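 Human A549 lung epithelial cells stably transfected with a 5×AP-1 response element luciferase reporter. AP-1 was induced with PMA (15 ng/mL), and inhibition was read as decreased luciferase.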
A general note: In a reporter assay the amount or activity of a reporter protein is the signal.

In test [2] the target is T2, Glucocorticoid receptor (Homo sapiens, UniProt P04150).
T2 sequence (P04150 whole entry): T1 sequence (whole entry)
Briefly: Transactivation activity of glucocorticoid receptor ligand binding domain expressed in human NP-1 Hela cells co-expressing GAL4 DNA binding domain by luciferase reporter gene assay. In kind it is cell-based.

Test [3] has as its target T2, Glucocorticoid receptor. Briefly: Transrepression activity of glucocorticoid receptor in human A549 cells expressing AP-1 assessed as inhibition of PMA-induced AP-1 activity by luciferase reporter gene assay. In kind it is cell-based.
For test [4], the target named is T2, Glucocorticoid receptor. Briefly: Transactivation activity at glucocorticoid receptor in human 13D3/Huh7 cells assessed as induction of tyrosine aminotransferase activity after 24 hrs. In kind it is cell-based, Huh-7.
For test [5], the target named is T2, Glucocorticoid receptor. Put plainly: Displacement of GS-red from GRapha by fluorescence polarization assay.
The target of test [6] is T3, Mineralocorticoid receptor (Homo sapiens, UniProt P08235).
T3 sequence (P08235 whole entry): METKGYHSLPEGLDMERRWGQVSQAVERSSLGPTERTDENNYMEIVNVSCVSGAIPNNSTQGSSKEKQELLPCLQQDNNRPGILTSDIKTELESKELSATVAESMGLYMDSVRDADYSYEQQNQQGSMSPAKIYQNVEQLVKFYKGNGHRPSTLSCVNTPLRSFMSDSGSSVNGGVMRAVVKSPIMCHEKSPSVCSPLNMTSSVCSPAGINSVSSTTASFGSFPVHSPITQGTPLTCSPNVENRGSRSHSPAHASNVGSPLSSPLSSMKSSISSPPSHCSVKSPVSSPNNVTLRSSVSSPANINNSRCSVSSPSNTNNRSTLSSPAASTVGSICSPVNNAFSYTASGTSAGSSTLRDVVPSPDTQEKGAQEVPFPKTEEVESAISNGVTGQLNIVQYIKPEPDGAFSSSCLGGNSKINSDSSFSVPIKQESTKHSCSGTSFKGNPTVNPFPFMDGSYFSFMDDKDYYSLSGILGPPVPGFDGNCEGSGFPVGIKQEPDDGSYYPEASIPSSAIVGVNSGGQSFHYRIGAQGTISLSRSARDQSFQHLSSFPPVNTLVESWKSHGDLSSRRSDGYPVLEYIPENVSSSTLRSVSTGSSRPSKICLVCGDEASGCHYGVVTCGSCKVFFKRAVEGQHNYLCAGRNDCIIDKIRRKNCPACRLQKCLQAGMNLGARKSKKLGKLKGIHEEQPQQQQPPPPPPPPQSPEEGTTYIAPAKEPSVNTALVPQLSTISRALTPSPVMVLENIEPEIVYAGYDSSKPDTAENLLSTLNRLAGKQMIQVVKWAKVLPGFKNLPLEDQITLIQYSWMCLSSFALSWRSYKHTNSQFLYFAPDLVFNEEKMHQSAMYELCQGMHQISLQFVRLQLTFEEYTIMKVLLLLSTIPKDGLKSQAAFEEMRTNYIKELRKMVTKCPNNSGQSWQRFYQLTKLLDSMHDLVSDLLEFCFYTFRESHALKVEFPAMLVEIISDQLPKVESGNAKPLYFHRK
Briefly: Agonist activity at mineralocorticoid receptor in human A549 cells. In kind it is functional, cell-based.

The target in test [7] is T1, Glucocorticoid receptor (Homo sapiens). Briefly: Transactivation activity of glucocorticoid receptor ligand binding domain expressed in human NP-1 Hela cells co-expressing GAL4 DNA binding domain by luciferase reporter gene assay relative to Dexamethasone. The format is cell-based. A digest of the protocol:
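HeLa NP-1 cells stably carrying a GAL4 DBD–human GR LBD chimera with a GAL4 luciferase reporter. Agonist activity was read as increased luciferase activity.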

The target in test [8] is T2, Glucocorticoid receptor. Put plainly: Transrepression activity of glucocorticoid receptor in human A549 cells assessed as inhibition of IL1beta-stimulated NFkappaB-dependent E-selectin transcription by luciferase reporter gene assay. The format is cell-based.
Test [9] addresses T1, Glucocorticoid receptor (Homo sapiens). Briefly: Transrepression activity of glucocorticoid receptor in human A549 cells assessed as inhibition of IL1beta-stimulated NFkappaB-dependent E-selectin transcription by luciferase reporter gene assay relative to Dexamethasone. In kind it is cell-based.
Test [10] is described as follows: Selectivity ratio of Ki of GRapha to Ki of androgen receptor.

Usually EC50 stands for the concentration that produces a half-maximal response. One may read the Ki as a measure of affinity in units of concentration, obtained from inhibition or displacement. A low value points to a stronger hold on the target. In the case of `CC(C)(C(=O)Nc1nncs1)[C@H]1c2ccccc2Oc2cc(O)ccc21`, the Efficacy in test [1] stood at 82%; in test [7], 46%; in test [9] it was 62%. Besides, the EC50 in [2] is 85.7 nM; in test [3], 7.8 nM; in test [4], 91.3 nM; in [6] it was more than 5000 nM; in test [8] it was 3.5 nM. In addition, the Ki in test [5] came out at 0.8 nM. In addition, the Ratio Ki in test [10] is more than 870.

For the compound `CC(C)(C(=O)Nc1nccs1)[C@H]1c2ccccc2Oc2cc(O)ccc21`, the Efficacy in test [1] amounted to 81%; in test [7], 30%; in test [9], 68%. The EC50 in test [2] was 60.1 nM; in test [3], 17.5 nM; in test [4], 27.1 nM; in test [6], more than 5000 nM; in [8], 9.3 nM. Also, the Ki in [5] is 0.3 nM. The Ratio Ki in test [10] is more than 870.

As for `CC(C)(C(=O)Nc1nccs1)[C@@H](c1ccccc1)c1ccc(O)c(F)c1`, the Efficacy was 79% in [1], 61% in test [7] and 68% in [9]. Moreover, the EC50 in test [2] was 119 nM; in [3] it was 15.9 nM; in [4] it was 36.1 nM; in test [6] it was more than 5000 nM; in [8], 8.6 nM. In addition, the Ki in test [5] is 0.7 nM. Further, the Ratio Ki in [10] was more than 870.

For `CC(C)(C(=O)Nc1nccs1)[C@@H](c1ccccc1)c1ccc(O)cc1`, the results for the Efficacy in test [1], in test [7] and in test [9] were 63%, 21% and 52%, respectively. For the same compound, the EC50 in [2] was 372 nM; in test [3], 40.9 nM; in [4], 251 nM; in test [6] it was more than 5000 nM; in test [8], 29.5 nM. In [5], this compound yielded a Ki of 1.2 nM. In addition, the Ratio Ki in test [10] was more than 870.

As for `CC(C)(C(=O)Nc1nccs1)[C@@H](c1ccccc1)c1ccc(O)c(Br)c1`, the results for the Efficacy in [1], in test [7] and in [9] were 83%, 48% and 71%, respectively. For the same compound, the 50% effective concentration (EC50) is 115 nM in test [2]; 40.1 nM in [3]; 142 nM in test [4]; more than 5000 nM in test [6]; 8.6 nM in test [8]. Moreover, the affinity in test [5], expressed as Ki, was 0.4 nM. Besides, the Ratio Ki in test [10] is more than 870.
